Bioassay records as filed in PubChem.
A selection: hits, their analogues and other compounds. The true share with any hit is near 3.2%.
zfTRPN1 agonist: agonists of zebrafish TRPN1 channel; HEK293 zebrafish TRPN1-YFP, Fluo-8 calcium fluorescence; 100% = response to 87 µM carbachol; actives 0.18% (n = 220,000); activation, % at 3 µM;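 active = activation above its plate's cutoff, the mean activation of test wells on that plate plus 3 SD, cut at about 19% in these data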;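 note: 0% = DMSO alone and 100% = 87 µM carbachol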
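Material – zebrafish TRPN1-YFP in HEK293 cells · Doses – 3 µM single point · Schedule – dye 1 h 37 °C plus 30 min RT · Signal – Fluo-8 calcium fluorescence, excitation 470-495 nm, emission 515-575 nm · Read-out – % activation versus carbachol response · Control set – carbachol high, DMSO low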
OX1R antag-1: blocks the human orexin 1 receptor; O43613; CHO/OX1R cells, Fluo-8 calcium fluorescence, orexin A; inhibition, % at 5 µM; actives 0.43% (n = 330,000);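 active = inhibition above its plate's threshold, mean inhibition of all tested compounds on the plate plus 3 SD, cut at about 37% in these data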;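 note: 0% = orexin A challenge wells and 100% = SB-334867-A antagonist wells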
Target sequence (O43613 whole entry, looked up): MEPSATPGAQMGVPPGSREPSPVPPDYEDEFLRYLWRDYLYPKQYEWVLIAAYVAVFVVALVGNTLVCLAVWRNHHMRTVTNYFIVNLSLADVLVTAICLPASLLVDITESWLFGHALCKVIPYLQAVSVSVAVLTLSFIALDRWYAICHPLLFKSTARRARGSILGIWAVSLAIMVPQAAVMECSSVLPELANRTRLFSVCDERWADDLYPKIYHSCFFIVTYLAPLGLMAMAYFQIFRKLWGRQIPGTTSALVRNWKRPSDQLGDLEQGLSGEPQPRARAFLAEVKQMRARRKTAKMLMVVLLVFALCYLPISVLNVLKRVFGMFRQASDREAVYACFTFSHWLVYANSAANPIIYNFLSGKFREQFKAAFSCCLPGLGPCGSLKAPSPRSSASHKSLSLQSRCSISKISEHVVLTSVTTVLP
TRPML3 ag: activates the human TRPML3 channel. HEK293 TRPML3-YFP, Fluo-8 calcium fluorescence; 100% = the carbachol control signal. actives 0.29% (n = 220,000). Q8TDD5. activation, % at 3 µM. AID 1448;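 active = activation above its plate's cutoff, the mean activation of the plate's test wells plus 3 SD, cut at about 12% in these data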;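 note: 0% = DMSO only wells and 100% = carbachol wells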
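Test system: TRPML3-YFP stable HEK293 cells. Doses: single point at 3 µM. Incubation: dye loading 1 h 37 °C then 30 min ambient, 125 s read. Signal: Fluo-8 calcium dye fluorescence, ex 470-495, em 515-575 nm. Measure: percent activation from peak-to-basal fluorescence ratio, scaled between DMSO and carbachol.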
OX1R antag-2: OX1R (human) antagonism; actives 1.8% (n = 330,000); OX1R-expressing cells, FRET antagonist read-out; inhibition, % at 6.6 µM; AID 485270; in the data active = inhibition mostly above about 38%, no sharp cut-off; inactive = mostly below about 40%;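 note: 0% = agonist challenge alone and 100% = reference antagonist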
CHO parental Ca: signal in parental CHO cells, OX1R antagonist counter-screen. parental CHO-K1, ATP-induced calcium, Fluo-8 fluorescence. inhibition, % at 5.6 µM. actives 0.63% (n = 330,000);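 active = inhibition above that plate's mean sample inhibition plus 3 SD, cut at about 26% in these data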;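 note: 0% = ATP-challenged DMSO wells and 100% = DMSO wells without ATP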
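test system = CHO parental line | reagent = ATP stimulus | measured by = intracellular calcium via Fluo-8 no-wash fluorescent dye | control set = ATP and no-ATP DMSO wells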
GPR7 antag: human neuropeptides B/W receptor 1 antagonism. P48145. GPR7-expressing cells, fluorescence antagonist assay. inhibition, % at 4.4 µM. actives 1.1% (n = 290,000). AID 1861; in the data active = inhibition above about 16%, passing the limit was not always enough;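 note: cells stimulated with the agonist NPW; 0% = agonist with vehicle and 100% = vehicle without agonist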
Numbers without * were called inactive.

`COc1ccc(CCNC(=O)CCNS(=O)(=O)c2cccc3nsnc23)cc1OC` gave zfTRPN1 agonist -2, OX1R antag-1 -16, TRPML3 ag 1, OX1R antag-2 61*, CHO parental Ca -18 and GPR7 antag -6.
Screening Cc1cc(C)c(S(=O)(=O)c2ccc(C(C)(C)C)cc2)c(Cl)n1 returned OX1R antag-1 2, OX1R antag-2 11, CHO parental Ca 43* and GPR7 antag -7.
Screening COc1ccc(OC)c(NC(=O)c2cc(-c3cc(C)cc(C)c3O)n[nH]2)c1 returned OX1R antag-1 27, OX1R antag-2 62*, CHO parental Ca -17 and GPR7 antag -11.
Screening CC(C)C(C)N(Cc1cccc(C(=O)O)c1)C(=O)c1ccc2ccccc2n1 (centres undefined) returned OX1R antag-1 2, OX1R antag-2 12 and CHO parental Ca 0.
O=[N+]([O-])c1ccc(Nc2ccccc2)c2nonc12 was read as OX1R antag-1 17, OX1R antag-2 68*, CHO parental Ca 16 and GPR7 antag 4.
CC(C)c1nnc(SCC(=O)NC2CCCCC2)n1C was read as OX1R antag-1 -13, OX1R antag-2 -11, CHO parental Ca 0 and GPR7 antag -6.
`Cc1ccc(-c2csc3ncnc(SCc4ccc(C(=O)O)cc4)c23)cc1` gave zfTRPN1 agonist -1, OX1R antag-1 -7, TRPML3 ag 2, OX1R antag-2 33, CHO parental Ca -13 and GPR7 antag -9.
COCC1CCN(C(=O)c2cc(COc3ccc4ncccc4c3)on2)CC1 was read as zfTRPN1 agonist 13, OX1R antag-1 21, TRPML3 ag 5, OX1R antag-2 22, CHO parental Ca 42* and GPR7 antag -10.
For Cc1cc(C)nc(/N=C(\N)Nc2ccc(S(N)(=O)=O)cc2)n1 the results were zfTRPN1 agonist 1, OX1R antag-1 4, TRPML3 ag 1, OX1R antag-2 2, CHO parental Ca -9 and GPR7 antag -6.
`COc1ccc(-c2csc(NC(=O)c3ccccc3NS(=O)(=O)c3ccc(C)cc3)n2)cc1` gave zfTRPN1 agonist 7, OX1R antag-1 11, TRPML3 ag 6, OX1R antag-2 43*, CHO parental Ca 7 and GPR7 antag 27*.
`Cc1cc(C)c(C(CC(=O)c2cccs2)C(C#N)C#N)c(C)c1` (centres undefined) gave zfTRPN1 agonist -1, OX1R antag-1 -33, TRPML3 ag 0, OX1R antag-2 15, CHO parental Ca -17 and GPR7 antag -9.
For CCc1ccc(S(=O)(=O)/N=C2/C=C(Sc3ncn[nH]3)C(=O)c3ccccc32)cc1 the results were zfTRPN1 agonist 1, OX1R antag-1 -14, TRPML3 ag 1, OX1R antag-2 68*, CHO parental Ca -12 and GPR7 antag -13.
Screening CCN(Cc1cc(=O)n2ccsc2n1)Cc1nc2cc(OC)c(OC)cc2c(=O)[nH]1 returned zfTRPN1 agonist 3, OX1R antag-1 -10, TRPML3 ag 0, OX1R antag-2 15, CHO parental Ca -1 and GPR7 antag -16.
For CC[n+]1cc(-c2ccccc2)nc(N2CCOCC2)n1 the results were zfTRPN1 agonist 0, OX1R antag-1 3, TRPML3 ag 0, OX1R antag-2 51*, CHO parental Ca -5 and GPR7 antag -2.
`CC[C@@H](C)[C@H](N)C(=O)NC[C@H]1O[C@@H](n2cnc3c(N)ncnc32)[C@H](O)[C@@H]1O` gave OX1R antag-1 -8, OX1R antag-2 3 and CHO parental Ca 2.
For COc1ccc(C(=O)N2CCN(c3ccc(C)c(C)c3)CC2)cc1OC the results were zfTRPN1 agonist 0, OX1R antag-1 -23, TRPML3 ag 1, OX1R antag-2 14, CHO parental Ca -17 and GPR7 antag 20*.
N#Cc1c(=O)c2nc(NCc3ccccc3)ncc2n2ccccc12 was read as zfTRPN1 agonist 0, OX1R antag-1 13, TRPML3 ag 0, OX1R antag-2 62*, CHO parental Ca -3 and GPR7 antag 10.
COc1ccc2cc3cc(C(=O)NCc4ccco4)oc3nc2c1 was read as zfTRPN1 agonist -1, OX1R antag-1 -21, TRPML3 ag 1, OX1R antag-2 54*, CHO parental Ca -7 and GPR7 antag -9.
Screening CCOc1ccc(NS(=O)(=O)c2ccc(C(=O)NC3CCC(O)CC3)cc2)cc1 (centres undefined) returned OX1R antag-1 -25, OX1R antag-2 1 and CHO parental Ca -13.
`CC(OC(=O)CNC(=O)C1CCCCC1)C(=O)NCc1ccccc1` (centres undefined) gave OX1R antag-1 -6, OX1R antag-2 12 and CHO parental Ca 0.
O=C(NCCN1CCCC1)c1ccccc1Cl was read as zfTRPN1 agonist 1, OX1R antag-1 12, TRPML3 ag 1, OX1R antag-2 12, CHO parental Ca -13 and GPR7 antag -12.
O=C(COc1ccc2ccc(=O)oc2c1)N1CCN(c2ccccc2)CC1 was read as zfTRPN1 agonist 1, OX1R antag-1 -16, TRPML3 ag 1, OX1R antag-2 14, CHO parental Ca -14 and GPR7 antag -10.
Screening CN(C)CC[n+]1ccc(C(=O)c2ccccc2)cc1 returned OX1R antag-1 -11, OX1R antag-2 52*, CHO parental Ca -3 and GPR7 antag -13.
Screening Cc1nn(-c2ccccc2)c(Cl)c1/C=N/NC(=O)c1ccco1 returned zfTRPN1 agonist 0, OX1R antag-1 -10, TRPML3 ag 0, OX1R antag-2 45*, CHO parental Ca -4 and GPR7 antag -1.
Screening NC(=O)C1CCN(C(=O)COc2ccc(Nc3ccccc3)cc2)CC1 returned zfTRPN1 agonist 2, OX1R antag-1 2, TRPML3 ag 0, OX1R antag-2 52*, CHO parental Ca 3 and GPR7 antag -2.
Screening Cc1cccc(OCc2nc(C#N)c(N3CC(C)CC(C)C3)o2)c1 (centres undefined) returned zfTRPN1 agonist 0, OX1R antag-1 -39, TRPML3 ag 0, OX1R antag-2 8, CHO parental Ca 38* and GPR7 antag 21*.
Screening COc1ccc(NC(=O)n2ncc3c(C)cccc32)cc1 returned OX1R antag-1 -30, OX1R antag-2 3, CHO parental Ca -7 and GPR7 antag 23.
`CN(C)c1ccc(CNC(=O)CN(C)S(=O)(=O)c2ccc3c(c2)c(=O)n(C)c(=O)n3C)cc1` gave OX1R antag-1 -9, OX1R antag-2 11, CHO parental Ca -8 and GPR7 antag -7.
`COc1ccc(/C=N/NC(=O)c2ccoc2C)cc1COc1c(C)cccc1C` gave zfTRPN1 agonist 6, OX1R antag-1 51*, TRPML3 ag 3, OX1R antag-2 37, CHO parental Ca 74* and GPR7 antag 22.
